From ChEMBL document CHEMBL4270516, “Screening serine/threonine and tyrosine kinase inhibitors for histidine kinase inhibition” (Bioorg Med Chem, 2018)
The source made the active and inactive calls. The rule behind the calls is not given here.

What was measured:
[1] = Inhibition of ADP-BODIPY binding to Thermotoga maritima HK853 by fluorescence polarization assay
[2] = Inhibition of ADP-BODIPY binding to Thermotoga maritima HK853 in presence of Triton X-100 by fluorescence polarization assay
Thermotoga maritima [3] = experiment: Inhibition of ADP-BODIPY binding to Thermotoga maritima HK853 at 100 uM by fluorescence polarization assay
Thermotoga maritima [4] = experiment: Induction of Thermotoga maritima HK853 aggregation up to 500 uM in presence of glutaraldehyde by PAGE analysis
[5] = system: Sensor histidine kinase VicK/WalK (Streptococcus pneumoniae); experiment: Induction of Streptococcus pneumoniae VicK aggregation up to 500 uM in presence of glutaraldehyde by PAGE analysis
[6] = Inhibition of Thermotoga maritima HK853 autophosphorylation using compound at non-aggregating concentration after 30 mins in presence of [gamma-33P]-ATP by phosphorescence-based assay
How it was run: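 Coupled competition-aggregation assay with HK853 (T. maritima) and VicK (S. pneumoniae); enzymatic autophosphorylation followed with [γ-33P]ATP.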

Staphylococcus aureus [7] = experiment: Antibiofilm activity against methicillin-sensitive Staphylococcus aureus MSSA 447 at 112.5 to 500 uM after 18 hrs by crystal violet staining-based assay; format: functional, organism-based
How it was run: (§1)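 Biofilm formation by S. aureus and P. aeruginosa quantified by crystal violet staining, compared against DMSO-treated bacteria.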

Staphylococcus aureus [8] = experiment: Bactericidal activity against methicillin-sensitive Staphylococcus aureus MSSA 447 at 400 uM after 18 hrs by resazurin-dye based fluorescence assay; format: functional, organism-based
How it was run: (§2)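 Viability of methicillin-sensitive S. aureus and P. aeruginosa after treatment, judged by optical density and resazurin indicator dye relative to a DMSO control.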

Pseudomonas aeruginosa [9] = experiment: Antibiofilm activity against methicillin-sensitive Pseudomonas aeruginosa PAO1 at 112.5 to 500 uM after 18 hrs by crystal violet staining-based assay; format: functional, organism-based; how it was run: as §1
Pseudomonas aeruginosa [10] = experiment: Bactericidal activity against methicillin-sensitive Pseudomonas aeruginosa PAO1 at 400 uM after 18 hrs by resazurin-dye based fluorescence assay; format: functional, organism-based; how it was run: as §2
[11] = Inhibition of ADP-BODIPY binding to Thermotoga maritima HK853 after day 1 by fluorescence polarization assay
[12] = Inhibition of ADP-BODIPY binding to Thermotoga maritima HK853 after day 2 by fluorescence polarization assay

| Compound | IC50 [1] [µM] | IC50 [2] [µM] | inhibition (Thermotoga maritima [3]) [%] | Activity (Thermotoga maritima [4]) | Activity [5] | IC50 [6] [µM] | also measured |
| --- | --- | --- | --- | --- | --- | --- | --- |
| Cn1cc(C2=C(c3cccc(NCC(O)CO)c3)C(=O)NC2=O)c2cc(Cl)ccc21 (stereo unspecified) | 21.9 | 24.4 | 79.2 | Active | Active | – | – |
| COc1cc[nH]c1/C=C1\C(=O)Nc2ccc([N+](=O)[O-])c(C3CC[C@@H](O)C3)c21 (stereo partly specified) | 12 | 13 | 66.3 | Active | Active | – | – |
| Nc1ncnc2c1ncn2[C@@H]1O[C@H](COP(=O)(O)OP(=O)(O)O)[C@@H](O)[C@H]1O [ADENOSINE DIPHOSPHATE] | – | – | – | – | – | 13.7 | – |
| Cn1c(-c2ccncc2)c(-c2ccc(F)cc2)c2ncccc21 | – | – | 15 | – | – | – | – |
| Fc1ccc(-c2c(-c3ccncc3)[nH]c3nccnc23)cc1 | 23.7 | 22.5 | 79.9 | – | – | 101 | Activity (Staphylococcus aureus [7]): inactive; Activity (Staphylococcus aureus [8]): inactive; Activity (Pseudomonas aeruginosa [9]): inactive; Activity (Pseudomonas aeruginosa [10]): inactive; IC50 [11]: 2.7 µM; IC50 [12]: 6.26 µM |
| Fc1ccc(-c2c(-c3ccncc3)n(CCN3CCOCC3)c3cccnc23)cc1 | – | – | 4.8 | – | – | – | – |
| CNc1ncc2cc(Oc3ccc(F)cc3F)c(=O)n(C)c2n1 | 19.1 | 15.2 | 74.7 | Active | Active | 106 | – |
| O=C1C(c2c[nH]c3ccccc23)=C(c2c[nH]c3ccccc23)C(=O)N1O | 96 | > 300 | 81.2 | Active | Active | – | – |
| O=[N+]([O-])c1ccc2c(c1)C(c1ccccc1Cl)=Nc1c[nH]nc1N2 | 26.2 | 160 | 98.1 | Active | Active | – | – |
| Cc1cc(C)c2c(n1)sc1c(N)ncnc12 | 38.3 | 42.2 | 73.7 | – | – | 99 | – |
| Nc1ncnc2c1ncn2[C@@H]1O[C@H](COP(=O)(O)OP(=O)(O)NP(=O)(O)O)[C@@H](O)[C@H]1O | – | – | – | – | – | 48.2 | – |
| O=C1N=C(N[C@H](CO)c2ccccc2)S/C1=C\c1ccc2ncccc2c1 | 12 | 12 | 65.5 | Active | Active | 282 | – |
| OCCn1c(-c2ccncc2)c(-c2ccc(F)cc2)c2ncccc21 | – | – | 5.8 | – | – | – | – |
| Fc1ccc(-c2c(-c3ccncc3)[nH]c3cccnc23)cc1 | – | – | 6.5 | – | – | – | – |
| CONC1=NC(=O)/C(=C/c2ccc3ncccc3c2)S1 | 21.6 | 27.1 | 90.1 | – | – | 124 | – |
